Measurements: ChEMBL document CHEMBL1127446, “Structure-activity relationships of 1,2,4-triazolo[1,5-a] quinoxalines and their 1-deaza analogues imidazo[1,2-a]quinoxalines at the benzodiazepine receptor” (J Med Chem, 1994)

Tests used:
[1] = target: T1, GABA-A receptor; anion channel (Bos taurus) (UniProt P10063+P08220+P20237+P08219+P10064+P22300); test: GABA ratio is measured by IC50 (compound)/IC50 (compound at 10 uM GABA; type: protein-complex assay
Method in brief: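 [³H]flunitrazepam (0.2 nM) displacement in bovine brain membranes; IC50 from log-probit plots, measured without and with 10 μM GABA. Ratio = IC50 without GABA / IC50 with GABA, from five independent experiments; compounds dissolved in DMSO.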

[2] = target: GABA-A receptor; anion channel; test: Binding affinity to BZR receptor on bovine cerebral cortex by [3H]flunitrazepam displacement.; type: tissue-based
Method in brief: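 Compounds first screened at 10 μM, then IC50 from log-probit plots and Ki derived from it. Ki given as mean ± SEM of four determinations.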

[3] = target: T1, GABA-A receptor; anion channel (Bos taurus); test: Binding affinity to BZR receptor of bovine cerebral cortex by [3H]flunitrazepam displacement at 10 uM; type: tissue-based
Method in brief: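 Percent inhibition of specific binding measured with test compound at 10 μM, dissolved in DMSO.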

SMILES | Ratio [1] | Ki [2] | inhibition [3]
Oc1nc2ccc(Cl)cc2n2nc(-c3cccc(F)c3)nc12 | 0.82 | 32.8 nM | 
Oc1nc2ccc(Cl)cc2n2nc(-c3ccco3)nc12 | 0.67 | 14.5 nM | 
Cn1c(=O)c2nc(-c3ccccc3)cn2c2ccccc21 |  |  | 2%
O=c1[nH]c2ccc(Cl)cc2n2nc(-c3ccsc3)nc12 |  | 15.9 nM | 
Oc1nc2ccc(Br)cc2n2nc(-c3ccco3)nc12 | 0.77 | 13.2 nM | 
COc1ccc(-c2nc3c(=O)[nH]c4ccc(Cl)cc4n3n2)cc1 |  | 5.4 nM | 
COc1ccc(-c2nc3c(O)nc4ccc(Cl)cc4n3n2)cc1 | 1.03 |  | 
Oc1nc2ccc(Cl)cc2n2nc(-c3ccoc3)nc12 | 0.84 | 9.8 nM | 
O=c1[nH]c2ccc(Cl)cc2n2nc(-c3cccs3)nc12 |  | 17.4 nM | 
Oc1nc2ccc(Cl)cc2n2nc(-c3ccsc3)nc12 | 0.8 |  | 
Oc1ccc(-c2nc3c(O)nc4ccc(Cl)cc4n3n2)cc1 | 0.88 | 29.8 nM | 
Oc1nc2ccc(Cl)cc2n2nc(-c3ccccc3F)nc12 | 0.77 | 2.9 nM | 

More lines, now with the values ahead:

Ratio [1] | Ki [2] | inhibition [3] | SMILES
1.05 | 71.2 nM |  | Oc1nc2ccccc2n2nc(-c3ccco3)nc12
0.9 | 67.5 nM |  | Oc1ccc(-c2nc3c(O)nc4ccccc4n3n2)cc1
1.09 |  |  | Oc1nc2ccc(Cl)cc2n2nc(-c3cccs3)nc12
1.13 | 15.9 nM |  | Oc1nc2ccccc2n2cc(-c3cccs3)nc12
1.21 | 56.4 nM |  | COc1ccc(-c2cn3c(n2)c(O)nc2ccccc23)cc1
1.04 | 87.8 nM |  | COc1ccc(-c2nc3c(O)nc4ccccc4n3n2)cc1
1.04 | 8.9 nM |  | Oc1nc2ccccc2n2nc(-c3ccccc3F)nc12
1.36 | 42.3 nM |  | Oc1nc2ccccc2n2cc(-c3ccccc3)nc12
0.92 | 21.8 nM |  | Oc1nc2ccccc2n2nc(-c3cccs3)nc12
